Screening results (PubChem BioAssay)
SKN-1 block: suppressors of acrylamide-induced Pgst-4::GFP reporter in worms, primary screen, SKN-1 inhibitor project, whole organism, uHTS, GFP/RFP fluorescence ratio, strain VP596 | 0.49% of 360,000 active | C. elegans VP596 Pgst-4::GFP/RFP ratio, 24 h | AID 624304, 2012 | inhibition, % at 21.8 µM;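 active = interference check ratio from 0.5 to 1.5 plus GFP to RFP signal ratio inhibition reaching or exceeding a fixed threshold, cut at about 30% in these data, passing the limit was not always enough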
MsrA inh: bovine MsrA enzyme inhibitors, primary screen, biochemical, absorbance, HTS; purified bovine MsrA, absorbance read-out; inhibition, % at 15.5 µM; 0.75% of 360,000 active; AID 651718, 2012;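 also: 0% = vehicle wells with enzyme and 100% = reference inhibitor wells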
bovine MsrA act: bovine MsrA enzyme activators, primary screen, biochemical, absorbance, HTS; Methionine sulfoxide reductase A (Bos taurus); purified bovine MsrA, absorbance read-out; activation, % at 10.6 µM; 0.3% of 360,000 active; in the data active = activation above about 7.5%;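 also: 0% = vehicle and 100% = reference activator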
pCIP destab: p/CIP-EGFP fusion destabilizers, primary screen, fluorescence, F442A cells; 16 h; decrease of EGFP signal, % at 10 µM; 0.01% of 290,000 active; AID 1984, 2009;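 active = EGFP signal decrease of at least 30% at 10 µM or well 3 SD below plate mean, unless failing retest; inactive = the rest, including hits failing retest or dose response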
Target sequence (Q05BA5 1-1403): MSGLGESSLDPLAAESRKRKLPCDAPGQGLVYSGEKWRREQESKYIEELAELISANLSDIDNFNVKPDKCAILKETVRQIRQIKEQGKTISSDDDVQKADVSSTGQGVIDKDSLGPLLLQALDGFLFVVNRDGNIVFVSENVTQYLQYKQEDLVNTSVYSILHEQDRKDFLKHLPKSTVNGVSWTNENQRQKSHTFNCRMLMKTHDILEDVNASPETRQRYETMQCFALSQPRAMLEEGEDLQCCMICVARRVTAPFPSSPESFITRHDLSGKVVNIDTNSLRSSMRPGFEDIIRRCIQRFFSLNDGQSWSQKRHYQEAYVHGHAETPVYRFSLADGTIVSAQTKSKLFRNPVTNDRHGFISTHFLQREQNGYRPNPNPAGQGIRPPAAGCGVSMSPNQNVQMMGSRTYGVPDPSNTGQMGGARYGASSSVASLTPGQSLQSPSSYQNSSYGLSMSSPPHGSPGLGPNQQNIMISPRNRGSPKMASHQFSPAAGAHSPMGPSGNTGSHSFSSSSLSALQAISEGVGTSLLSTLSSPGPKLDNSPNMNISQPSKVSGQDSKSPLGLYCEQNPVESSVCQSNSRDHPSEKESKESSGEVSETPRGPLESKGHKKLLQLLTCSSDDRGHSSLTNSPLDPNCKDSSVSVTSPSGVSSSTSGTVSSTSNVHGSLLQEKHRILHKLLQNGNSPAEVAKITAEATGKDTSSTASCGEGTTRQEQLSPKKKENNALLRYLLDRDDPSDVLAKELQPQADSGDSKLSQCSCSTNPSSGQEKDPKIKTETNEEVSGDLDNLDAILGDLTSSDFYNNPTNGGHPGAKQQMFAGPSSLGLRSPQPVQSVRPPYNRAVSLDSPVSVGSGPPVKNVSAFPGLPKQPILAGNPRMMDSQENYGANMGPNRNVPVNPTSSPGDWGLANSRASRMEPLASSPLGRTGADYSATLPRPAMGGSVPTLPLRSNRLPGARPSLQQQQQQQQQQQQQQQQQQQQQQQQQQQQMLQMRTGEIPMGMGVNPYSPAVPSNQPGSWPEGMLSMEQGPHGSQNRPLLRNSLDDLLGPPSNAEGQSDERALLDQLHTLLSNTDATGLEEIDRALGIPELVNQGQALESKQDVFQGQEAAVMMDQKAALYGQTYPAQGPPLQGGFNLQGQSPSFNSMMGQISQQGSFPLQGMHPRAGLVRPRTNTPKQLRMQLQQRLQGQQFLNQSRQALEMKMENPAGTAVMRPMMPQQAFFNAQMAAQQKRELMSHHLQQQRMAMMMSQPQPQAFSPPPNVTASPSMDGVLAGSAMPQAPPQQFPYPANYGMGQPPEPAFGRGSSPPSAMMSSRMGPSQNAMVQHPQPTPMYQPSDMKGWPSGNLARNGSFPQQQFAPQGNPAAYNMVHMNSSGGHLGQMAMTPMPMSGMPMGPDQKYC
MT1-MMP act inh: blockers of MT1-MMP proenzyme processing, primary screen, HT1080 RFP-PRO-GFP cells, GFP/RFP fluorescence; GFP/RFP ratio change, % at 20 µM; GFP/RFP ratio fluorescence, overnight; percent of plate control window, DMSO zero; Matrix metalloproteinase-14 (Homo sapiens), P50281; 0.061% of 360,000 active; AID 651647, 2012;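 active = GFP/RFP ratio change of at least 30% with cell ATP level not reduced by more than half and red fluorescence within 50% of control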
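Assay system: RFP-PRO-GFP reporter HT1080 cells; read-out basis: GFP/RFP fluorescence ratio; benchmarks: DMSO wells and RFP-L50D-GFP cells; doses: 20 µM single dose, 1% DMSO; schedule: overnight cell settling, then overnight compound exposure, 37 °C, 5% CO2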
MsrA conf: bovine MsrA inhibitors, retest, confirmation, biochemical, absorbance, HTS; shares compounds with MsrA inh; purified bovine MsrA, absorbance read-out; inhibition, % at 15.5 µM; 41% of 2,300 active; AID 651822, 2012;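 also: coupled to thioredoxin reductase with NADPH and selenocystamine and DMSO as substrate; 0% = vehicle only and 100% = full effect of reference inhibitor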
* marks the source's active call; other numbers are inactive results; / = no result shown. Most compounds without a hit are left out; they make up all but 1.6% or so of the library. Rule as the data show it, unless noted: active = inhibition above about 4.5%; inactive = the rest.

SMILES	SKN-1 block	MsrA inh	bovine MsrA act	pCIP destab	MT1-MMP act inh	MsrA conf
O=[N+]([O-])c1cc(-c2ccc(/C=N/n3cnnc3)o2)ccc1Cl	-2.2	-0.1	-1.8	2.3	2.8	/
O=[N+]([O-])c1ccc(N=NN(CCO)CCO)cc1	-5.9	5.3*	-13.4	-15.5	0.1	2.4
COC(=O)c1cc2c(c3c4cc(OC)ccc4n(S(=O)(=O)c4ccc(F)cc4)c13)C(=O)N(Cc1ccccc1)C2	/	1.9	/	/	/	/
O=[N+]([O-])c1ccccc1Nc1ccccc1[N+](=O)[O-]	18.2	0.0	1.9	/	0.1	/
COC(=O)[C@]12C[C@H](CC(=O)NCc3cccc(C(F)(F)F)c3)C(=O)N(CCC3=CCCCC3)C1=C[C@H](COCc1ccccc1)O[C@@H]2C	/	-0.2	/	/	/	/
COC(=O)C1=C(C)N(C)C(=NCC2CC2)NC1c1ccccc1 (stereo not drawn)	/	1.3	/	/	/	/
Cc1ccccc1/C=N/NC(=O)c1cccnc1	-13.3	-0.1	-8.2	-6.9	0.3	/
CC(=O)Nc1ccc2nc(-c3ccco3)[nH]c2c1	-3.3	0.7	-0.9	3.0	-0.2	/
COc1ccccc1CCn1cnc(-c2ccc(Br)cc2)c1CC(C)C	/	0.4	/	/	/	/
Cn1cc(CCOCc2ccccn2)c2ccccc21	/	-0.7	/	/	/	/
CCCCCNc1nc(N2CCCC2)c2c(c1C#N)CCN(C)C2	18.4	0.9	-1.1	-18.4	-12.9	/
C#CCNc1cccc2c1S(=O)(=O)N[C@H](C)CO2	/	-0.4	/	/	/	/
CCOc1ccccc1NC(=S)NC(=O)C1CC1	4.2	7.4*	0.8	-11.2	-6.9	7.2*
COc1ccc(C2CC(=O)C3=C(C2)Nc2ccccc2N(C(=O)CCC(=O)O)C3c2ccc(F)cc2)cc1 (stereo not drawn)	14.2	5.0*	-2.1	-3.0	-0.2	4.4
C=CCN(CC=C)C[C@@H]1CSCCS(=O)(=O)N1	/	-1.5	/	/	/	/
Nc1ccc(C(=O)CC(=O)Nc2ccc(Cl)cc2)cc1	4.4	5.0*	0.1	-21.8	6.6	1.1
CCOC(=O)CSc1nc2c(sc(=S)n2-c2ccc(CC)cc2)c(=O)[nH]1	0.1	2.9	-0.1	-1.7	10.3	/
C(=C\c1ccccc1)/C=N/Nc1nncc(-c2ccccc2)n1	/	42.5*	/	-0.9	/	1.1
Cc1ccsc1/C=N/NC(=O)c1ccccn1	9.9	5.7*	-3.1	-1.3	0.4	4.1
C[C@@H]1CNC(=O)c2c(C(=O)N3CCN(c4ccccc4)CC3)ncn21	/	-0.5	/	/	/	/
O=C(Nc1cc(Cl)ccc1Cl)c1ccco1	-7.4	0.6	6.7	-12.8	2.0	/
O=C(C(=O)N1CCC(CNC(=O)c2cccs2)CC1)c1cc2ccccc2o1	/	1.8	/	/	/	/
O=C(O)CCC(=O)N1c2ccccc2NC2=C(C(=O)CC(c3ccc(F)cc3)C2)C1c1ccc([N+](=O)[O-])o1 (stereo not drawn)	7.5	7.0*	-3.7	-3.7	-5.3	4.6*
O=S(=O)(c1ccc(C(F)(F)F)cc1)N1CCCc2nc(-c3ccc(Br)cc3)ccc21	/	0.0	/	/	/	/
Cc1ccc(/C=N/Nc2nncc(-c3ccccc3)n2)o1	11.8	5.8*	-18.5	-11.8	-0.2	5.4*
SMILES	SKN-1 block	MsrA inh	bovine MsrA act	pCIP destab	MT1-MMP act inh	MsrA conf
CCOc1ccccc1Nc1cc2n(c(=O)n1)CCc1cc(OC)c(OC)cc1-2	7.8	6.9*	-1.5	-11.1	-1.4	3.7
COc1cc(=O)oc(C=O)c1C	/	-0.2	/	/	/	/
OCCC(N1CCOCC1)C(O)(c1ccccc1)c1ccccc1 (stereo not drawn)	/	0.1	/	/	/	/
Nc1[nH]c(C(=O)c2ccccc2)c(-c2ccc(Cl)cc2)c1C(=O)c1c[nH]c2cc(F)ccc12	/	1.0	/	/	/	/
CCOc1cc(/C=C(/C#N)c2ccc(F)cc2)ccc1OCc1ccc(C(=O)O)o1	8.0	6.7*	-10.0	-25.6	19.0	4.5
O=C(NCCN1CCCCC1)c1ccc(=O)oc1	1.1	5.1*	-4.3	-3.8	-3.6	2.8
Cc1noc(/C=C/c2cccnc2)c1[N+](=O)[O-]	6.4	5.3*	-10.4	-4.0	-3.0	2.7
CCCCCCSC1=C(C#N)C(=O)NC2(CCCCC2)S1	-12.8	5.2*	-9.1	-0.9	-1.1	3.8
CCOC(=O)C1=CCN(S(=O)(=O)c2ccc(Br)cc2)C1c1ccc(Br)cc1 (stereo not drawn)	/	0.1	/	/	/	/
OCc1cn(-c2ccccc2)nc1-c1ccc(-c2nn(-c3ccccc3)cc2CO)cc1	1.9	-0.6	-4.7	-18.4	-5.4	/
CN(C)/C=C1\N=C(c2ccc3c(c2)OCO3)OC1=O	21.2	6.1*	-5.9	6.7	-5.1	5.7*
N#Cc1c(SCC(=O)O)nc(N2CCCCC2)c2c1CCCC2	-3.7	2.6	-3.1	3.9	0.8	/
Cc1ccc(C)n1-n1c(C)nc2scc(-c3cccs3)c2c1=O	3.2	29.1*	-1.9	13.8	-1.4	25.0*
COc1ccc(C=CC(C)=NNC(=O)c2ccncc2)cc1	19.4	5.3*	-3.6	/	6.2	6.0*
Cn1cc([N+](=O)[O-])c(C(=O)N/N=C/c2ccc3c(c2)OCO3)n1	7.2	4.9*	-3.2	0.2	0.7	2.6
NS(=O)(=O)c1ccc(N/N=C/c2cn(-c3ccccc3)nc2-c2cccs2)cc1	6.3	7.0*	-3.8	-4.7	3.4	2.1
COc1ccc(-c2nnc(-c3cccnc3)o2)cc1OC	16.3	1.5	-0.6	0.9	5.0	/
COc1ccc(/C=C(/NC(=O)c2ccccc2)C(=O)N/N=C/c2ccncc2)cc1	-8.3	6.0*	-3.5	-2.3	3.7	4.9*
O=S1(=O)C=C(Oc2ccc(F)cc2)c2ccccc21	20.9	1.1	-4.9	-13.2	2.9	/
COC(=O)c1nc(-c2ccc(C)cc2)oc1N(C)C	-3.6	4.8*	-4.4	-11.7	-2.5	2.1
Cc1ccc2[nH]c(=O)c(CN(Cc3cccnc3)Cc3nnnn3CCN3CCOCC3)cc2c1	10.1	5.1*	-1.3	7.8	-1.1	1.7
NC(=O)N/N=C/c1ccc(-c2ccc(S(=O)(=O)Nc3ncccn3)cc2)o1	9.4	5.7*	-1.5	/	4.2	6.4*
CCC(C(=O)OC)n1cnc2scc(-c3ccc(C)c(C)c3)c2c1=O (stereo not drawn)	14.3	7.5*	-1.9	4.0	-1.0	5.3*
